Measured values published in ChEMBL document CHEMBL1165950, “Design and synthesis of new potent anticancer pyrazoles with high FLT3 kinase inhibitory selectivity” (Bioorg Med Chem, 2010).

Experiments:
Type in all cases: functional
SR = test: Cytotoxicity against human SR cells assessed as cell growth at 10 uM; conditions: read-out: Activity
In short: (§1)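 NCI-60 screen: cells grown in RPMI 1640 with 5% FBS and 2 mM L-glutamine, plated at 5000–40,000 cells/well according to doubling time, and preincubated 24 h at 37 °C, 5% CO2. The single 10 µM dose (DMSO stock) was added, then incubated 48 h. Cells were TCA-fixed and stained with 0.4% SRB, read at 515 nm, and growth % calculated against time-zero and control plates.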

[1] = Cytotoxicity against human Hs 578T cells assessed as cell growth at 10 uM; conditions: read-out: Activity
In short: (§2)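 Single-dose NCI-60 screen at 10 µM. Cells were grown in RPMI 1640 with 5% FBS and 2 mM L-glutamine, then treated for 48 h at 37 °C. Protein was measured by SRB staining with absorbance at 515 nm. Percentage growth was recorded, and inhibition percentage was calculated as 100 minus growth percentage.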

CAKI-1 = test: Cytotoxicity against human Caki1 cells assessed as cell growth at 0.01 uM after 48 hrs by sulforhodamine B assay; conditions: CAKI-1, 48 h, read-out: Activity
PC-3 = test: Growth inhibition of human PC3 cells after 48 hrs by sulforhodamine B assay; conditions: PC-3, 48 h
In short: (§3)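 NCI 60-cell screen, five-dose mode. Cells grown in RPMI 1640 with 5% FBS and 2 mM L-glutamine and plated at 5000-40,000 cells/well according to doubling time. After 24 h preincubation, a Tz plate was TCA-fixed. Five concentrations (10-fold or 1/2 log dilutions) were applied for 48 h at 37 °C. SRB staining read at 515 nm. IC50 taken from [(Ti-Tz)/(C-Tz)]×100 = 50.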

UACC-62 = test: Growth inhibition of human UACC62 cells after 48 hrs by sulforhodamine B assay; conditions: UACC-62, 48 h; in short: as §3
M14 [2] = test: Cytotoxicity against human M14 cells assessed as cell growth at 100 nM after 48 hrs by sulforhodamine B assay; conditions: M14, 48 h, read-out: Activity
NCI/ADR-RES = test: Cytotoxicity against human NCI/ADR-RES cells assessed as cell growth at 0.001 uM after 48 hrs by sulforhodamine B assay; conditions: read-out: Activity
DU-145 = test: Cytotoxicity against human DU145 cells assessed as cell growth at 10 uM; conditions: read-out: Activity; in short: as §2
LOX IMVI [3] = test: Cytotoxicity against human LOXIMVI cells assessed as cell growth at 0.001 uM after 48 hrs by sulforhodamine B assay; conditions: read-out: Activity
ACHN = test: Cytotoxicity against human ACHN cells assessed as cell growth at 10 uM after 48 hrs by sulforhodamine B assay; conditions: read-out: Activity
In short: (§4)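 NCI-60 five-dose screen. Cells were grown in RPMI 1640 with 5% FBS and 2 mM L-glutamine, plated at 5000–40,000 cells/well and preincubated for 24 h. Time-zero plates were TCA-fixed. DMSO-solubilized drug was added at five concentrations (10-fold or ½-log serial dilutions) for 48 h at 37 °C, 5% CO2. Cells were TCA-fixed, stained with 0.4% SRB and read at 515 nm. Percent growth used time-zero, control and test absorbances.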

NCI-H322M = test: Cytotoxicity against human NCI-H322M cells assessed as cell growth at 10 uM; conditions: read-out: Activity; in short: as §1
NCI-H522 = test: Cytotoxicity against human NCI-H522 cells assessed as cell growth at 0.001 uM after 48 hrs by sulforhodamine B assay; conditions: NCI-H522, 48 h, read-out: Activity
CCRF-CEM [4] = test: Cytotoxicity against human CCRF-CEM cells assessed as cell growth at 1 uM after 48 hrs by sulforhodamine B assay; conditions: read-out: Activity; in short: as §4
SNB-75 = test: Cytotoxicity against human SNB75 cells assessed as cell growth at 100 nM after 48 hrs by sulforhodamine B assay; conditions: SNB-75, 48 h, read-out: Activity
NCI-H460 [5] = test: Cytotoxicity against human NCI-H460 cells assessed as cell growth at 10 uM after 48 hrs by sulforhodamine B assay; conditions: NCI-H460, 48 h, read-out: Activity
M14 [6] = test: Growth inhibition of human M14 cells after 48 hrs by sulforhodamine B assay; conditions: M14, 48 h; in short: as §3
BT-549 [7] = test: Cytotoxicity against human BT549 cells assessed as cell growth at 10 uM; conditions: read-out: Activity; in short: as §2
NCI-H460 [8] = test: Cytotoxicity against human NCI-H460 cells assessed as cell growth at 0.01 uM after 48 hrs by sulforhodamine B assay; conditions: NCI-H460, 48 h, read-out: Activity
OVCAR-8 [9] = test: Cytotoxicity against human OVCAR8 cells assessed as cell growth at 0.01 uM after 48 hrs by sulforhodamine B assay; conditions: OVCAR-8, 48 h, read-out: Activity
[10] = Growth inhibition of human […] cells after 48 hrs by sulforhodamine B assay; in short: as §3
A498 [11] = test: Cytotoxicity against human A498 cells assessed as cell growth at 0.01 uM after 48 hrs by sulforhodamine B assay; conditions: A498, 48 h, read-out: Activity; in short: as §4
UACC-257 = test: Cytotoxicity against human UACC257 cells assessed as cell growth at 1 uM after 48 hrs by sulforhodamine B assay; conditions: UACC-257, 48 h, read-out: Activity
Malme-3M = test: Cytotoxicity against human MALME-3M cells assessed as cell growth at 10 uM; conditions: read-out: Activity; in short: as §1
NCI-H460 [12] = test: Cytotoxicity against human NCI-H460 cells assessed as cell growth at 100 nM after 48 hrs by sulforhodamine B assay; conditions: NCI-H460, 48 h, read-out: Activity
CCRF-CEM [13] = test: Cytotoxicity against human CCRF-CEM cells assessed as cell growth at 10 uM after 48 hrs by sulforhodamine B assay; conditions: read-out: Activity; in short: as §4
BT-549 [14] = test: Cytotoxicity against human BT549 cells assessed as cell growth at 10 uM after 48 hrs by sulforhodamine B assay; conditions: BT-549, 48 h, read-out: Activity; in short: as §4
SW-620 [15] = test: Growth inhibition of human SW620 cells after 48 hrs by sulforhodamine B assay; conditions: SW-620, 48 h; in short: as §3
OVCAR-8 [16] = test: Cytotoxicity against human OVCAR8 cells assessed as cell growth at 10 uM after 48 hrs by sulforhodamine B assay; conditions: OVCAR-8, 48 h, read-out: Activity
HCT-15 = test: Cytotoxicity against human HCT15 cells assessed as cell growth at 10 uM after 48 hrs by sulforhodamine B assay; conditions: HCT-15, 48 h, read-out: Activity
HOP-62 = test: Cytotoxicity against human HOP62 cells assessed as cell growth at 1 uM after 48 hrs by sulforhodamine B assay; conditions: HOP-62, 48 h, read-out: Activity
SW-620 [17] = test: Cytotoxicity against human SW620 cells assessed as cell growth at 0.01 uM after 48 hrs by sulforhodamine B assay; conditions: SW-620, 48 h, read-out: Activity
A498 [18] = test: Cytotoxicity against human A498 cells assessed as cell growth at 10 uM after 48 hrs by sulforhodamine B assay; conditions: A498, 48 h, read-out: Activity; in short: as §4
LOX IMVI [19] = test: Cytotoxicity against human LOXIMVI cells assessed as cell growth at 1 uM after 48 hrs by sulforhodamine B assay; conditions: read-out: Activity
[20] = read-out: LC50 (the source's name)

Structure (SMILES): COc1cc(C)cc(-c2nn(CC#N)cc2-c2ccnc(-c3ccc(N(C)C)cc3)c2)c1
- growth at 10 µM (SR): 9.06%
- growth at 10 µM [1]: 31.6%
- growth at 0.01 µM (CAKI-1): 92%
- GI50 (PC-3): 363 nM
- LC50 (concentration giving 50% net cell kill) (PC-3): > 100000 nM
- TGI (PC-3): > 100000 nM
- GI50 (UACC-62): 337 nM
- TGI (UACC-62): 40700 nM
- CC50 (UACC-62; [20]): > 100000 nM
- growth at 0.1 µM (M14 [2]): -12%
- growth at 0.001 µM (NCI/ADR-RES): 96%
- growth at 10 µM (DU-145): 2.87%
- growth at 0.001 µM (LOX IMVI [3]): 98%
- growth at 10 µM (ACHN): -18%
- growth at 10 µM (NCI-H322M): 41.1%
- growth at 0.001 µM (NCI-H522): 77%
- growth at 1 µM (CCRF-CEM [4]): 16%
- growth at 0.1 µM (SNB-75): -8%
- growth at 10 µM (NCI-H460 [5]): -51%
- GI50 (M14 [6]): 258 nM
- TGI (M14 [6]): 769 nM
- CC50 (M14 [6]; [20]): > 100000 nM
- growth at 10 µM (BT-549 [7]): -28.5%
- growth at 0.01 µM (NCI-H460 [8]): 106%
- growth at 0.01 µM (OVCAR-8 [9]): 97%
- GI50 [10]: 1360 nM
- TGI [10]: 10700 nM
- CC50 [10, 20]: > 100000 nM
- growth at 0.01 µM (A498 [11]): 88%
- growth at 1 µM (UACC-257): 48%
- growth at 10 µM (Malme-3M): 82%
- growth at 0.1 µM (NCI-H460 [12]): 8%
- growth at 10 µM (CCRF-CEM [13]): 10%
- growth at 10 µM (BT-549 [14]): -30%
- GI50 (SW-620 [15]): 332 nM
- TGI (SW-620 [15]): > 100000 nM
- CC50 (SW-620 [15]; [20]): > 100000 nM
- growth at 10 µM (OVCAR-8 [16]): -8%
- growth at 10 µM (HCT-15): -20%
- growth at 1 µM (HOP-62): 5%
- growth at 0.01 µM (SW-620 [17]): 90%
- growth at 10 µM (A498 [18]): -33%
- growth at 1 µM (LOX IMVI [19]): 5%
